Test results reported in ChEMBL document CHEMBL3259675, “Novel N-substituted sophoridinol derivatives as anticancer agents” (Eur J Med Chem, 2014).
pIC50: −log10 of the molar value.

Columns and labels:
[1] = test system: HepG2; assay: Antiproliferative activity against human HepG2 cells assessed as growth inhibition at 10 ug/ml after 48 hrs by MTT assay; format: functional; settings: HepG2, 48 h
Method in brief: (§1)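 Cell lines from ATCC, grown in MEM-EBSS with 10% FBS and 1% penicillin-streptomycin at 37 °C, 5% CO2. Seeded at 4000 cells/well, left 24 h, then exposed to a concentration series for 48 h. Growth read by MTT. Percent inhibition was computed at each concentration and IC50 derived from it. Triplicate determinations, reported as mean SD.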

[2] = test system: NCI-H1299; assay: Antiproliferative activity against human NCI-H1299 cells assessed as growth inhibition after 48 hrs by MTT assay; format: functional, cell-based; settings: NCI-H1299, 48 h; method in brief: as §1
[3] = test system: HCT-116; assay: Antiproliferative activity against human HCT116 cells assessed as growth inhibition after 48 hrs by MTT assay; format: functional, cell-based; settings: HCT-116, 48 h; method in brief: as §1
[4] = test system: Mus musculus; assay: Toxicity in mouse assessed as body weight at 250 to 1000 mg/kg, ig; format: organism-based; design: dose 250-1000 mg/kg, route intragastric; settings: in vivo, po
[5] = test system: HepG2; assay: Cell cycle arrest in human HepG2 cells assessed as accumulation at G0/G1 phase at 5 ug/ml after 24 hrs by FACS flow cytometric analysis (reference value: 2 %); format: functional; settings: HepG2, 24 h
Method in brief: (§2)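 HepG2 cells exposed to 0, 2.5, 5 or 10 µg/ml for 24 h, then harvested. Fixed in 70% ethanol and held at −20 °C. Cell-cycle distribution determined by flow cytometry, with untreated cells as control.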

[6] = test system: HepG2; assay: Cell cycle arrest in human HepG2 cells assessed as accumulation at G0/G1 phase at 10 ug/ml after 24 hrs by FACS flow cytometric analysis (reference value: 2 %); format: functional; settings: HepG2, 24 h; method in brief: as §2
[7] = test system: HepG2; assay: Antiproliferative activity against human HepG2 cells assessed as growth inhibition after 48 hrs by MTT assay; format: functional, cell-based; settings: HepG2, 48 h; method in brief: as §1
[8] = test system: Mus musculus; assay: Toxicity in mouse at 250 to 1000 mg/kg, ig; format: organism-based; design: dose 250-1000 mg/kg, route intragastric; settings: in vivo, po
Method in brief: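 Single-dose toxicity in mice: compound given intragastrically at 250, 500 or 1000 mg/kg, with deaths monitored.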

[9] = Antiproliferative activity against human U87 cells assessed as growth inhibition after 48 hrs by MTT assay; format: functional, cell-based, U-87MG ATCC; settings: U-87 MG; method in brief: as §1
[10] = test system: HepG2; assay: Cell cycle arrest in human HepG2 cells assessed as accumulation at G0/G1 phase at 2.5 ug/ml after 24 hrs by FACS flow cytometric analysis (reference value: 2 %); format: functional; settings: HepG2, 24 h; method in brief: as §2
[11] = test system: KB; assay: Antiproliferative activity against human KB cells assessed as growth inhibition after 48 hrs by MTT assay; format: functional, cell-based; method in brief: as §1
[12] = test system: MCF7; assay: Antiproliferative activity against human MCF7 cells assessed as growth inhibition after 48 hrs by MTT assay; format: functional, cell-based; settings: MCF7, 48 h; method in brief: as §1

pIC50 [2]: 5.39
pIC50 [3]: 5.34
pIC50 [7]: 5.39
pIC50 [11]: 5.21
pIC50 [12]: 4.70
Compound: COC(=O)CCC[C@@H]1[C@H]2CCCN3CCC[C@H](CN1Cc1ccc(Cl)cc1)[C@@H]23
inhibition at 10 µg/mL [1]: 97.6%
Activity [4]: Non-toxic
inhibition at 5 µg/mL [5]: 11.8%
inhibition at 10 µg/mL [6]: 8.5%
Activity [8]: Non-toxic
pIC50 [9]: 4.90
inhibition at 2.5 µg/mL [10]: 6.3%
